Consider 2 molecules from ChEMBL document CHEMBL1124137, “Synthesis and testing of quinone-based bis(2,2-dimethyl-1-aziridinyl)phosphinyl carbamates as radiation-potentiating antitumor agents” (1988).

Format in all cases: functional
Experiment [1] relates to Mus musculus. Description: Average weight change on day 5 in mice infected by P-388 leukemia when treated with a dose of 128 mg/Kg of compound. In outline: (§1)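 P-388 leukemia kept as ascites in DBA/2 mice; 10⁶ cells implanted into female CDF₁ mice (16–20 g), six mice per dose, 10 untreated leukemia controls. Compound dissolved in water with Tween 80 and given as a single ip injection on day 1 after implant, within 15 min of dissolving. Body weight change averaged on day 5.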

Experiment [2] has as its system Mus musculus. Description: Average weight change on day 5 in mice infected by P-388 leukemia when treated with a dose of 16 mg/Kg of compound. In short, it runs like this: as §1
Experiment [3] relates to Mus musculus. Briefly: Average weight change on day 5 in mice infected by P-388 leukemia when treated with a dose of 256 mg/Kg of compound. In outline:
as §1

Experiment [4] has as its system Mus musculus. Description: Average weight change on day 5 in mice infected by P-388 leukemia when treated with a dose of 32 mg/Kg of compound. In short, it runs like this:
as §1

The test system of experiment [5] is Mus musculus. Description: Average weight change on day 5 in mice infected by P-388 leukemia when treated with a dose of 64 mg/Kg of compound. In short, it runs like this:
as §1

The test system of experiment [6] is Mus musculus. Description: Average weight change on day 5 in mice infected by P-388 leukemia when treated with a dose of 8 mg/Kg of compound. In short, it runs like this:
as §1

Experiment [7] deals with Mus musculus. Briefly: Median survival time (MST) of treated mice infected by P-388 leukemia, as percent of the MST of untreated controls when treated with a dose of 32 mg/Kg of compound. In outline: (§2)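 P-388 leukemia kept as ascites in DBA/2 mice. CDF1 female mice (16–20 g) received 10⁶ cells; six mice per dose and 10 untreated leukemia controls. Drug in water with Tween 80, given within 15 min of dissolution as a single ip injection on day 1 after implant. Mice observed until death; %T/C is treated over control median survival time. Average weight change taken on day 5.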

In experiment [8] the test system is Mus musculus. Briefly: Median survival time (MST) of treated mice infected by P-388 leukemia, as percent of the MST of untreated controls when treated with a dose of 64 mg/Kg of compound. In outline:
as §2

For experiment [9], the system named is Mus musculus. Briefly: Median survival time (MST) of treated mice infected by P-388 leukemia, as percent of the MST of untreated controls when treated with a dose of 8 mg/Kg of compound. In short, it runs like this:
as §2

Experiment [10] deals with Mus musculus. Description: Median survival time (MST) of treated mice infected by P-388 leukemia, as percent of the MST of untreated controls when treated with a dose of 128 mg/Kg of compound. In short, it runs like this:
as §2

In experiment [11] the test system is Mus musculus. Briefly: Median survival time (MST) of treated mice infected by P-388 leukemia, as percent of the MST of untreated controls when treated with a dose of 16 mg/Kg of compound. In outline:
as §2

Experiment [12] has as its system Mus musculus. Briefly: Median survival time (MST) of treated mice infected by P-388 leukemia, as percent of the MST of untreated controls when treated with a dose of 256 mg/Kg of compound. In short, it runs like this: as §2
The test system of experiment [13] is Mus musculus. Briefly: Average weight change on day 5 in mice infected by P-388 leukemia when treated with a dose of 100 mg/Kg of compound. In short, it runs like this: as §2
Experiment [14] has as its system Mus musculus. Description: Average weight change on day 5 in mice infected by P-388 leukemia when treated with a dose of 200 mg/Kg of compound. In short, it runs like this:
as §2

Experiment [15] relates to Mus musculus. Briefly: Average weight change on day 5 in mice infected by P-388 leukemia when treated with a dose of 400 mg/Kg of compound. In short, it runs like this:
as §2

Experiment [16] has as its system Mus musculus. Briefly: Average weight change on day 5 in mice infected by P-388 leukemia when treated with a dose of 50 mg/Kg of compound. In outline: as §2
Experiment [17] deals with Mus musculus. Briefly: Median survival time (MST) of treated mice infected by P-388 leukemia, as percent of the MST of untreated controls when treated with a dose of 100 mg/Kg of compound. In outline: as §2
Experiment [18] concerns Mus musculus. Description: Median survival time (MST) of treated mice infected by P-388 leukemia, as percent of the MST of untreated controls when treated with a dose of 400 mg/Kg of compound. In outline: as §2
In experiment [19] the test system is Mus musculus. Description: Median survival time (MST) of treated mice infected by P-388 leukemia, as percent of the MST of untreated controls when treated with a dose of 50 mg/Kg of compound. In short, it runs like this:
as §2

For experiment [20], the system named is Mus musculus. Briefly: Median survival time (MST) of treated mice infected by P-388 leukemia, as percent of the MST of untreated controls when treated with a dose of 200 mg/Kg of compound. In outline: as §2

Turning to `CC1(C)CN1P(=O)(NC(=O)OCC/N=C1C(O)=C(Cl)/C(=N\CCOC(=O)NP(=O)(N2CC2(C)C)N2CC2(C)C)C(O)=C/1Cl)N1CC1(C)C` (stereo not given), the AWC in the experiment with Mus musculus [1] is on record as -0.9 g; with Mus musculus [2], -1.1 g; in the experiment on Mus musculus [3] it was -2.1 g; with Mus musculus [4], -0.6 g; with Mus musculus [5], -1.2 g; in the experiment on Mus musculus [6], -0.4 g. Also, the T/C (usually the ratio of treated to control) in the experiment with Mus musculus [7] is reported as 129%; with Mus musculus [8], 124%; in the experiment on Mus musculus [9] it was 118%; with Mus musculus [10], 135%; in the experiment with Mus musculus [11], 124%; in the experiment on Mus musculus [12] it was 165%.

Take `CCOC(=O)NP(=O)(N1CC1(C)C)N1CC1(C)C` (stereo not given) [METUREDEPA]: the AWC in the experiment on Mus musculus [13] is given as -0.4 g; with Mus musculus [14] it was -0.2 g; in the experiment on Mus musculus [15], -1.3 g; with Mus musculus [16], -0.7 g. In addition, the T/C in the experiment on Mus musculus [17] amounted to 181%; in the experiment on Mus musculus [18], 244%; in the experiment on Mus musculus [19] it was 163%; in the experiment with Mus musculus [20], 231%.
